Data taken from PMC5188857 (Brazilian Journal of Medical and Biological Research, 2016).
Values joined by “and” are separate entries in the source; they are usually repeats but may differ in a detail not shown here. Identical values can stand only once. Like-named read-outs stand apart in the source and are kept apart here.

Tests used:
Solubility at pH 7.4 = format: physicochemical; conditions: 50 mM sodium phosphate buffer
In short: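 Working stock was spiked into 50 mM sodium phosphate buffer, pH 7.4, and held 2 h; concentrations up to 100 µM were tested. Samples were centrifuged at 1,000 g for 20 min at room temperature. Supernatant was diluted 1:1 in acetonitrile and quantified by LC-MS/MS (phenyl column, positive-ion MRM, internal standard).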

[1] = Plasma protein binding by equilibrium dialysis, rat plasma; format: in vitro ADME; conditions: 10 µM, means±SD, n=6
In short: (§1)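 Equilibrium dialysis used plasma (human or rat) spiked with 10 µM test compound in the donor side against phosphate buffer in the acceptor side. Plates were sealed and incubated 6 h at 37°C, 60 rpm, 5% CO2. Diclofenac (5 µM) served as positive control. Bound percentage is given as mean±SD, n=6.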

[2] = Plasma protein binding by equilibrium dialysis, human plasma; format: in vitro ADME; conditions: 10 µM, means±SD, n=6
In short: as §1

[3] = Permeability on MDCK-MDR1 cell monolayer; format: in vitro ADME; conditions: dog; for Papp B→A at 129 min: MDCK-MDR1; for Papp A→B at 129 min: MDCK-MDR1, Papp apical to basolateral, MDCK-MDR1 monolayer, n=3
MDCK-MDR1 cells = experiment: Permeability on MDCK-MDR1 cell monolayer; format: in vitro ADME; conditions: MDCK-MDR1 monolayer, n=3
P-gp = experiment: Permeability on MDCK-MDR1 cell monolayer; format: in vitro ADME; conditions: dog, MDCK-MDR1
Plasma stability, rat = format: in vitro ADME
In short: (§2)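 Test-compound-spiked rat or human plasma was incubated 6 h at 37°C. Percent recovery was then determined, reported as mean±SD, n=6.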

Plasma stability, human = format: in vitro ADME
In short: as §2

[4] = In vitro metabolism in rat liver microsomes; format: in vitro ADME
[5] = In vitro metabolism in human liver microsomes; format: in vitro ADME
[6] = In vitro metabolism in rat hepatocytes; format: in vitro ADME; conditions: rat, hepatocytes
rat hepatocytes = experiment: In vitro metabolism in rat hepatocytes; format: in vitro ADME; conditions: rat hepatocytes, 0.5 µM
[7] = In vitro metabolism in human hepatocytes; format: in vitro ADME; conditions: human, hepatocytes
human hepatocytes = experiment: In vitro metabolism in human hepatocytes; format: in vitro ADME; conditions: human hepatocytes, 0.5 µM, two separate experiments
CYP2D6 = CYP2D6 (Homo sapiens, UniProt P10635); experiment: CYP profiling with purified isozyme; format: in vitro ADME; conditions: purified human CYP2D6 isozyme (Cypex)
Sequence of CYP2D6 (P10635 whole entry): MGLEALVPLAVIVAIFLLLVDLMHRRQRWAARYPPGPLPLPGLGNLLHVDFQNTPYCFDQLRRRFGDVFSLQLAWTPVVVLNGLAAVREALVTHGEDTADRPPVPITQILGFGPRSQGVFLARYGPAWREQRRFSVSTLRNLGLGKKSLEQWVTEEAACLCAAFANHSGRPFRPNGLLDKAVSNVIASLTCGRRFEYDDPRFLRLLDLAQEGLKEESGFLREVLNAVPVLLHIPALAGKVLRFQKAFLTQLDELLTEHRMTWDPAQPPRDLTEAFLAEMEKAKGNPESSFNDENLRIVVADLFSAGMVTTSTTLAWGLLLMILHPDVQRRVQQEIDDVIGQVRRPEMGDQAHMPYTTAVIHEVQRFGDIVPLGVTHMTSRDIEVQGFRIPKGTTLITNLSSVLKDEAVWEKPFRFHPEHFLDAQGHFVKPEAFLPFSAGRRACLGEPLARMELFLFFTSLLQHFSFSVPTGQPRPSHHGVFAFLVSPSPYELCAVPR
In short: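 Purified human recombinant CYP isozyme ([…]) was pre-incubated 10 min, then run with 0.5 µM test compound and 2 mM NADPH in phosphate buffer at 37°C. CYP-specific probe substrates were incubated separately. Parent loss over time was measured by LC-MS/MS. Half-life came from nonlinear regression to a first-order decay equation.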

CYP3A4 = CYP3A4 (Homo sapiens, UniProt P08684); experiment: CYP inhibition in human liver microsomes; format: in vitro ADME
Sequence of CYP3A4 (P08684 whole entry): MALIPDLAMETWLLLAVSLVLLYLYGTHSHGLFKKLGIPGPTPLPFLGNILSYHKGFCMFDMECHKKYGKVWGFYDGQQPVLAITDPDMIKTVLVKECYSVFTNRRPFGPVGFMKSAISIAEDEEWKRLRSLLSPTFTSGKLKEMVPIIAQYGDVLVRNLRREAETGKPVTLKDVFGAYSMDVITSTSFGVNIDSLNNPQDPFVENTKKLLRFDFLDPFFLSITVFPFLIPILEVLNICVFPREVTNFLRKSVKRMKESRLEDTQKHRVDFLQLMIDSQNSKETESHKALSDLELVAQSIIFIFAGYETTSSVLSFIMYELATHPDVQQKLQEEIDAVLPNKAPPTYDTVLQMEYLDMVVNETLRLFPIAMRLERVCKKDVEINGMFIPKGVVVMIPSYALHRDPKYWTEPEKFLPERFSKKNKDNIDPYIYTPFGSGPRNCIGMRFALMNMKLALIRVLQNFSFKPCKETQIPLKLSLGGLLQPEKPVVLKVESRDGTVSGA

mice motor coordination = experiment: Rota-rod test; format: in vivo; conditions: 10 µg/kg iv, 3, 10 and 30 min after administration
In short: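 Adult male Swiss Webster mice (~40 g) were trained 1 day and 1 h before testing. Only those staying ≥1 min without falling were used. Test compound (10 µg/kg) or saline was given iv via the orbital plexus, 6 mice per group. At 3, 10 and 30 min, falls were counted over a 4-min observation, with latency to each fall recorded.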

mice = experiment: Acute toxicity test, single dose; format: in vivo; conditions: for Body temperature: 100 μg/kg ip
In short: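 Female Swiss Webster mice (25–30 g), 6 per condition, got a single ip dose of 100 μg/kg test compound, with saline controls. Behaviour, motor coordination, muscle tone, CNS and autonomic signs, water and food intake and lethality were scored during the first hour, at 2, 4 and 8 h, then daily to day 14. Anal-probe body temperature was taken before dosing and at 30 and 60 min.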

[8] = cited from earlier work
[9] = single dose 100 μg/kg ip, 14 days observation

Which solubility at 2 h (Solubility at pH 7.4) does the source give for `COc1ccc(CCN2CCN(c3ccccc3OC)CC2)cc1OC.Cl` [LDT5, 1-(2-methoxyphenyl)-4-[2-(3,4-dimethoxyphenyl)ethyl]piperazine monohydrochloride] here?
The solubility at 2 h was ≥ 100 µM.

And the “Binding to plasma proteins” value [1]?
The value was 80±2%.

And the “Binding to plasma proteins” value [2]?
Its value is 73±1%.

What about the Papp B→A at 129 min [3] of the same compound?
Its Papp B→A at 129 min is 32.4 ± 1.1 ×10⁻⁶ cm/s.

And the Papp A→B at 129 min [3]?
Its Papp A→B at 129 min is ~32 ×10⁻⁶ cm/s.

And the “Papp apical to basolateral” value (MDCK-MDR1 cells)?
Its value is 32.2±1.1 ×10^-6 cm/s.

What about the efflux ratio at 129 min (P-gp) of the same compound?
The efflux ratio at 129 min was 1.

What about the recovery at 6 h (Plasma stability, rat) of the same compound?
The recovery at 6 h was 87 ± 4%.

And the recovery at 6 h (Plasma stability, human)?
Its recovery at 6 h is 91 ± 4%.

And the half-life at 0.5 µM ([4]; male, Sprague Dawley, rat, liver microsomes)?
Its half-life at 0.5 µM is 10 min.

What about the Intrinsic clearance ([4]; rat liver microsomes, 0.5 µM, two separate experiments) of the same compound?
The Intrinsic clearance was 6.4 mL·min^-1·g liver^-1 and 6.7 mL·min^-1·g liver^-1.

What about the half-life at 0.5 µM ([5]; both, human, liver microsomes) of the same compound?
Its half-life at 0.5 µM is > 30 min.

What about the Intrinsic clearance ([5]; human liver microsomes, 0.5 µM) of the same compound?
The Intrinsic clearance was < 0.6 mL·min^-1·g liver^-1.

And the half-life at 0.5 µM [6]?
Its half-life at 0.5 µM is 11 min.

What about the Intrinsic clearance (rat hepatocytes) of the same compound?
The Intrinsic clearance was > 2 mL·min^-1·g liver^-1.

And the half-life at 0.5 µM [7]?
Its half-life at 0.5 µM is 120 min.

And the Intrinsic clearance (human hepatocytes)?
Its Intrinsic clearance is < 0.2 mL·min^-1·g liver^-1 and 0.22 mL·min^-1·g liver^-1.

And the half-life at 0.5 µM (CYP2D6)?
The half-life at 0.5 µM was 5 min.

And the IC50 (CYP3A4)?
The IC50 was > 100 µM.

And the IC50 (CYP3A4; read-out: IC50 CYP3A4, human liver microsomes, substrate testosterone)?
Its IC50 is > 100 µM.

And the “Effect on motor coordination (rota-rod)” value (mice motor coordination)?
The value was “no acute effect on mice motor coordination”.

What about the Body temperature (mice; 30 min after administration) of the same compound?
The Body temperature was 35.5±0.2 °C.

And the Body temperature (mice; 60 min after administration)?
Its Body temperature is 35.17±0.31 °C.

What about the Changes in behavior (mice; [9]) of the same compound?
Its Changes in behavior is “no changes in behavior”.

And the Lethality (mice; [9])?
Its Lethality is “no lethality”.

For `CCOc1ccccc1OCCN[C@H](C)Cc1ccc(OC)c(S(N)(=O)=O)c1` [tamsulosin], which “Binding to human plasma proteins” value [8] is on record?
Its value is “around 99%”.

For `C=C[C@H]1C[N@@]2CC[C@H]1C[C@@H]2[C@@H](O)c1ccnc2ccc(OC)cc12` [quinidine, reference compound], which Papp B→A at 129 min [3] is on record?
The Papp B→A at 129 min was 39.5 ± 2.8 ×10⁻⁶ cm/s.

And the Papp A→B at 129 min [3]?
Its Papp A→B at 129 min is 0.19 ± 0.05 ×10⁻⁶ cm/s.
